We go through two molecules from ChEMBL document CHEMBL1155047, “Isolation, structure, and antibacterial activity of phaeosphenone from a Phaeosphaeria sp. discovered by antisense strategy” (J Nat Prod, 2008).

In one experiment the test system is Enterococcus faecalis. The experiment is described as follows: Antimicrobial activity against vancomycin-sensitive and macrolide-resistant Enterococcus faecalis CL8516. The format is functional. In a few lines: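 Broth microdilution MIC under NCCLS guidelines in cation-adjusted Mueller Hinton broth unless stated otherwise; inoculum 10^5 CFU/mL; 2-fold serial compound dilutions in growth medium; 37 °C for 20 h. MIC read as lowest concentration preventing visible growth; a value for 80% growth inhibition also reported.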

The test system of experiment [1] is Streptococcus pneumoniae. The experiment is described as follows: Antimicrobial activity against penicillin, quinoline and macrolide-sensitive Streptococcus pneumoniae CL2883 in isosensitet medium. The format is functional. In a few lines:
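Pneumococcal broth MIC run in Isosensitest medium with 2-fold serial compound dilutions, 37 °C for 20 h. The reading is the lowest concentration with no visible growth.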

The test system of experiment [2] is Streptococcus pneumoniae. The experiment in a line: Antimicrobial activity against penicillin, quinoline and macrolide-sensitive Streptococcus pneumoniae CL2883 in CAMHB and 2.5 % lysed horse serum medium. Format: functional. Conditions: in the assay text read “lysed horse blood” for “lysed horse serum”. In a few lines:
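Broth MIC with 2-fold serial dilution in cation-adjusted Mueller Hinton broth plus 2.5% lysed horse blood, incubated 20 h at 37 °C, NCCLS guidelines. Endpoint is no visible growth.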

For experiment [3], the system named is Staphylococcus aureus. The experiment in a line: Antimicrobial activity against methicillin-sensitive Staphylococcus aureus MB2865 in presence of human serum. Format: functional.
Experiment [4] has as its system Staphylococcus aureus. The experiment in a line: Antimicrobial activity against methicillin-sensitive Staphylococcus aureus MB2865. The format is functional. In a few lines: (§1)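 Broth microdilution under NCCLS guidelines, with 2-fold serial compound dilutions. Cells are incubated at 37 °C for 20 h. MIC is the lowest concentration that prevents visible growth. The concentration giving 80% growth inhibition is also reported.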

The test system of experiment [5] is Staphylococcus aureus. The experiment is described as follows: Antimicrobial activity against methicillin-sensitive Staphylococcus aureus ATCC 29213. Format: functional. An outline of the steps:
as §1

The test system of the next experiment is Bacillus subtilis. The experiment in a line: Antimicrobial activity against wild type Bacillus subtilis MB964. The format is functional. An outline of the steps: as §1
Another experiment has as its system Haemophilus influenzae. The experiment is described as follows: Antimicrobial activity against ampicillin, quinoline and macrolide-sensitive Haemophilus influenzae MB4572. The format is functional. In a few lines: as §1
Another experiment deals with Escherichia coli. The experiment is described as follows: Antimicrobial activity against wild type Escherichia coli MB2884. Format: functional. An outline of the steps: as §1
The next experiment relates to Candida albicans. The experiment in a line: Antimicrobial activity against wild type Candida albicans MY1055. Format: functional. An outline of the steps: as §1
The test system of experiment [6] is Staphylococcus aureus. The experiment in a line: Antimicrobial activity against Staphylococcus aureus RN450 carrying plasmid S1-782B bearing antisense […] RNA assessed as zone size at 500 ug/ml by two-plate differential sensitivity assay. The format is functional. Conditions: read-out: IZ. An outline of the steps: (§2)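 The S. aureus RN450 strains carry plasmid S1-782B, either with rpsD antisense RNA or with empty vector (control). Overnight cultures are grown in Miller's LB with 34 µg/mL chloramphenicol at 37 °C, 220 rpm, for 18–20 h. They are seeded 1:1000 of OD 3.0 into LB agar with 0.2% glucose and 15 µg/mL chloramphenicol; 12 mM xylose is added for the antisense strain only. Samples go into wells at 2-fold dilutions from 500 to 31.25 µg/mL. Zones are read after 18 h at 37 °C.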

The subject of experiment [7] is Staphylococcus aureus. The experiment in a line: Antimicrobial activity against Staphylococcus aureus RN450 assessed as zone size at 500 ug/ml by two-plate differential sensitivity assay. The following applies: read-out: IZ. The format is functional. In a few lines:
as §2

For experiment [8], the system named is Staphylococcus aureus. The experiment in a line: Antimicrobial activity against Staphylococcus aureus RN450 carrying plasmid S1-782B bearing antisense […] RNA assessed as zone size at 31.25 ug/ml by two-plate differential sensitivity assay. The format is functional. Conditions: read-out: IZ. An outline of the steps:
as §2

Experiment [9] deals with Staphylococcus aureus. The experiment is described as follows: Antimicrobial activity against Staphylococcus aureus RN450 assessed as zone size at 31.25 ug/ml by two-plate differential sensitivity assay. Format: functional, organism-based. An outline of the steps:
as §2

Experiment [10] deals with Staphylococcus aureus. The experiment in a line: Inhibition of Staphylococcus aureus RNA synthesis. Format: functional, organism-based. An outline of the steps: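 Mid-log S. aureus (A600 0.5–0.6) is exposed to increasing compound concentrations for 20 min at 37 °C with 1 µCi/mL 5,6-[3H]uracil. The reaction is stopped with 10% trichloroacetic acid, and cells are collected on glass-fibre filters. Incorporated label is counted by scintillation.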

In brackets after ≈: the same amount, converted by molar mass. Activity calls are given as the source filed them. No cut-off for these calls is given here. Some results are limits rather than exact numbers.

As to `Cc1cc(O)c2c(c1)C(=O)c1c(cc(C)c([C@H]3C[C@@H](O)C4=C(C(=O)C5=C(C4=O)[C@@H](O)CC[C@@H]5O)[C@H]3O)c1O)C2=O` [PHAEOSPHENONE], the MIC is 64 µg/mL (≈ 117 µM) against Enterococcus faecalis; 8 µg/mL (≈ 14.6 µM) in the experiment with Streptococcus pneumoniae [1]; 64 µg/mL (≈ 117 µM) in the experiment on Streptococcus pneumoniae [2]; above 64 µg/mL in the experiment on Staphylococcus aureus [3]; 64 µg/mL (≈ 117 µM) against Staphylococcus aureus [4]; 32 µg/mL (≈ 58.6 µM) against Staphylococcus aureus [5]. Further, the MIC is 16 µg/mL (≈ 29.3 µM) with Bacillus subtilis, above 64 µg/mL against Haemophilus influenzae, above 64 µg/mL in the experiment with Escherichia coli and 8 µg/mL (≈ 14.6 µM) against Candida albicans. Further, the MIC80 amounted to 32 µg/mL (≈ 58.6 µM) in the experiment with Staphylococcus aureus [4] and 16 µg/mL (≈ 29.3 µM) in the experiment with Staphylococcus aureus [5]. In addition, the zone of inhibition at 500 µg/mL is 16 mm with Staphylococcus aureus [6] and 11.8 mm in the experiment on Staphylococcus aureus [7]. Besides, the zone of inhibition at 31.25 µg/mL in the experiment with Staphylococcus aureus [8] was 7 mm. In addition, the result with Staphylococcus aureus [9] was inactive.
For `Cc1cc(O)c2c(c1)C(=O)C1=C(C2=O)[C@@H](O)[C@@H](O)[C@@H](O)C1` [PLEOSPORONE], it took 6 µg/mL (≈ 20.7 µM) to reach half-maximal inhibition in the experiment with Staphylococcus aureus [10] (IC50).
